Results from ChEMBL document CHEMBL4028818, “Tricyclic 4,4-dimethyl-3,4-dihydrochromeno[3,4-d]imidazole derivatives as microsomal prostaglandin E2 synthase-1 (mPGES-1) inhibitors: SAR and in vivo efficacy in hyperalgesia pain model” (Bioorg Med Chem Lett, 2017).

Tests used:
[1] = biological target: T1, Prostaglandin E synthase (Homo sapiens, UniProt O14684); experiment: Inhibition of mPGES-1 in human A549 cells assessed as decrease in IL1beta induced PGE2 release preincubated for 30 mins followed by IL-1beta addition after 16 to 20 hrs by HTRF method; assay type: cell-based
T1 sequence (O14684 whole entry): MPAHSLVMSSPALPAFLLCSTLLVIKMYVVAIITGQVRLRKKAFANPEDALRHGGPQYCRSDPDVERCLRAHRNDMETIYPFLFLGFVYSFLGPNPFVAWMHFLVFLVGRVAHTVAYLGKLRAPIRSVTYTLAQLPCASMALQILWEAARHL

[2] = biological target: Cytochrome P450 2C9 (Homo sapiens, UniProt P11712); experiment: Inhibition of CYP2C9 in human liver microsomes at 1 uM measured after 20 mins in presence of NADPH by LC/MS/MS analysis; assay type: ADME
How it was run: (§1)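 CYP isoforms 1A2, 2D6, 3A4, 2C9 and 2C19 were tested at 1 and 10 µM. Results are % inhibition compared with a no-inhibitor control, run in triplicate.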

[3] = biological target: Cytochrome P450 2D6 (Homo sapiens, UniProt P10635); experiment: Inhibition of CYP2D6 in human liver microsomes at 1 uM measured after 20 mins in presence of NADPH by LC/MS/MS analysis; assay type: ADME; how it was run: as §1
[4] = biological target: Cytochrome P450 3A4 (Homo sapiens, UniProt P08684); experiment: Inhibition of CYP3A4 in human liver microsomes at 1 uM measured after 20 mins in presence of NADPH by LC/MS/MS analysis; assay type: ADME; how it was run: as §1
[5] = biological target: CYP2D6 (Homo sapiens, UniProt P10635); experiment: Inhibition of CYP2D6 in human liver microsomes at 10 uM measured after 20 mins in presence of NADPH by LC/MS/MS analysis relative to control; assay type: ADME; settings: liver microsomes; how it was run: as §1
[6] = Metabolic stability in human liver microsomes assessed as parent compound remaining at 1 uM after 60 mins in presence of NADPH by LC/MS/MS analysis; assay type: ADME, microsome; settings: read-out: Stability
How it was run: (§2)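 Compound at 1.0 µM was incubated with liver microsomes (1.0 mg/mL protein) at 37 °C for 60 min. Samples were analysed by LC/MS/MS as % parent remaining. Run in triplicate.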

[7] = biological target: T2, Cytochrome P450 1A2 (Homo sapiens, UniProt P05177); experiment: Inhibition of CYP1A2 in human liver microsomes at 1 uM measured after 20 mins in presence of NADPH by LC/MS/MS analysis; assay type: ADME; how it was run: as §1
T2 sequence (P05177 whole entry): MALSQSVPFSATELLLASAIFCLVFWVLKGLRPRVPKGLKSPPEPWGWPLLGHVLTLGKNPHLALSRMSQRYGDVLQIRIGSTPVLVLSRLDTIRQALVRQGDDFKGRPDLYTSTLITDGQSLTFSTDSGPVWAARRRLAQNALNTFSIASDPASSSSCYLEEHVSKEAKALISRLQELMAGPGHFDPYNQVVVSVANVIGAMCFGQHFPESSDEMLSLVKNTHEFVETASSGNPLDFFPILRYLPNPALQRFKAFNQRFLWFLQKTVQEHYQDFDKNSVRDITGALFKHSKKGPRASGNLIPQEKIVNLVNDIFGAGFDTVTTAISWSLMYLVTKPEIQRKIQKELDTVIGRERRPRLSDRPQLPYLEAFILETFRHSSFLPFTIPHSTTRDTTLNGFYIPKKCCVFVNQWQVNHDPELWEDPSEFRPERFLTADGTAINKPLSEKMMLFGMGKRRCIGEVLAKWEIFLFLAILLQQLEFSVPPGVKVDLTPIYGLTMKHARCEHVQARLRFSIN

[8] = biological target: CYP3A4 (Homo sapiens, UniProt P08684); experiment: Inhibition of CYP3A4 in human liver microsomes at 10 uM measured after 20 mins in presence of NADPH by LC/MS/MS analysis relative to control; assay type: ADME; how it was run: as §1
[9] = biological target: CYP2C9 (Homo sapiens, UniProt P11712); experiment: Inhibition of CYP2C9 in human liver microsomes at 10 uM measured after 20 mins in presence of NADPH by LC/MS/MS analysis relative to control; assay type: ADME; how it was run: as §1
[10] = biological target: T1, Prostaglandin E synthase; experiment: Inhibition of recombinant human mPGES-1 expressed in CHO cells assessed as reduction in PGE2 formation using PGH2 a substrate preincubated for 10 mins followed by substrate addition measured after 1 min; assay type: cell-based
How it was run: (§3)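 mPGES-1 enzyme inhibition. % inhibition values are means of two experiments in duplicate. IC50 values were derived from graphs of at least two experiments in duplicate.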

[11] = biological target: Cytochrome P450 2C19 (Homo sapiens, UniProt P33261); experiment: Inhibition of CYP2C19 in human liver microsomes at 1 uM measured after 40 mins in presence of NADPH by LC/MS/MS analysis; assay type: ADME; how it was run: as §1
[12] = Metabolic stability in Guinea pig liver microsomes assessed as parent compound remaining at 1 uM after 60 mins in presence of NADPH by LC/MS/MS analysis; assay type: ADME, Cavia porcellus, microsome; settings: read-out: Stability; how it was run: as §2
[13] = system: Cavia porcellus; experiment: Analgesic activity in Dunkin Hartley guinea pig hyperalgesia pain model assessed as inhibition of LPS-induced thermal hyperalgesia at 10 mg/kg, po qd administered 1 hr prior to LPS stimulation measured after 4.5 hrs by plantar test relative to control; assay type: functional
How it was run: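 LPS was injected into the guinea pig plantar to induce thermal hyperalgesia, and compound was given orally. Response is expressed as % hyperalgesia, with a saline-injected naive group as 0% and the vehicle-treated LPS group as 100%. Values are mean ± SEM, n = 8 per dose group.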

[14] = Metabolic stability in rat liver microsomes assessed as parent compound remaining at 1 uM after 60 mins in presence of NADPH by LC/MS/MS analysis; assay type: ADME, microsome; settings: read-out: Stability; how it was run: as §2
[15] = biological target: T3, Prostaglandin E synthase (Homo sapiens) (UniProt O14684); experiment: Inhibition of recombinant human mPGES-1 expressed in CHO cells assessed as reduction in PGE2 formation at 10 uM using PGH2 a substrate preincubated for 10 mins followed by substrate addition measured after 1 min relative to control; assay type: cell-based; how it was run: as §3
T3 sequence (whole entry): T1 sequence (O14684 whole entry)

[16] = biological target: T4, COX2 (Homo sapiens, UniProt P35354); experiment: Inhibition of recombinant human N-terminal His-tagged COX2 expressed in baculovirus infected Sf21 insect cells assessed as decrease in PGE2 release at 10 uM using arachidonic acid as substrate preincubated for 15 mins followed by arachidonic acid addition measured after 5 mins relative to control; settings: probe arachidonic acid
T4 sequence (P35354 whole entry): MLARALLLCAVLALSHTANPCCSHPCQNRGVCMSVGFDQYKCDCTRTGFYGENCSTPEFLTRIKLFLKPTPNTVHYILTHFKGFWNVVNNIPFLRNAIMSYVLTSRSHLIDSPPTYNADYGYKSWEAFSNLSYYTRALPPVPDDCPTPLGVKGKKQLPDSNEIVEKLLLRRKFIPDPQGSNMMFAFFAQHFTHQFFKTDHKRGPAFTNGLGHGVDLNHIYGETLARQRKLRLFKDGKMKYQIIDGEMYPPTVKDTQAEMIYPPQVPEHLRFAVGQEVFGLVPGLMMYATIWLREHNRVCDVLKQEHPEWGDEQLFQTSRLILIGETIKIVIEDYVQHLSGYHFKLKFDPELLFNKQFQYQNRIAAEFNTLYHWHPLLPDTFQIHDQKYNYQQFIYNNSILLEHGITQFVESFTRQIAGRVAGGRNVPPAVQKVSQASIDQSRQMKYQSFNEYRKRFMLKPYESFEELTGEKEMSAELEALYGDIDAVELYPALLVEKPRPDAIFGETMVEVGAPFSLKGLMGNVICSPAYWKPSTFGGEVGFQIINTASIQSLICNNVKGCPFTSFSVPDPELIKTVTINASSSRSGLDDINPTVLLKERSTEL

[17] = biological target: T3, Prostaglandin E synthase (Homo sapiens); experiment: Inhibition of recombinant human mPGES-1 expressed in CHO cells assessed as reduction in PGE2 formation at 1 uM using PGH2 a substrate preincubated for 10 mins followed by substrate addition measured after 1 min relative to control; assay type: cell-based; how it was run: as §3
[18] = biological target: T4, COX2; experiment: Inhibition of recombinant human N-terminal His-tagged COX2 expressed in baculovirus infected Sf21 insect cells assessed as decrease in PGE2 release at 1 uM using arachidonic acid as substrate preincubated for 15 mins followed by arachidonic acid addition measured after 5 mins relative to control; settings: probe arachidonic acid
[19] = biological target: Prostaglandin G/H synthase 1 (Homo sapiens, UniProt P23219); experiment: Inhibition of COX1 in human U937 cells assessed as decrease in PGE2 release using arachidonic acid as substrate preincubated for 15 mins followed by arachidonic acid addition measured after 5 mins; assay type: cell-based
[20] = biological target: T5, Prostaglandin G/H synthase 2 (Homo sapiens, UniProt P35354); experiment: Inhibition of recombinant human N-terminal His-tagged COX2 expressed in baculovirus infected Sf21 insect cells assessed as decrease in PGE2 release using arachidonic acid as substrate preincubated for 15 mins followed by arachidonic acid addition measured after 5 mins
T5 sequence (P35354 whole entry): T4 sequence (P35354 whole entry)

Chain of CYP2C9 (P11712 whole entry): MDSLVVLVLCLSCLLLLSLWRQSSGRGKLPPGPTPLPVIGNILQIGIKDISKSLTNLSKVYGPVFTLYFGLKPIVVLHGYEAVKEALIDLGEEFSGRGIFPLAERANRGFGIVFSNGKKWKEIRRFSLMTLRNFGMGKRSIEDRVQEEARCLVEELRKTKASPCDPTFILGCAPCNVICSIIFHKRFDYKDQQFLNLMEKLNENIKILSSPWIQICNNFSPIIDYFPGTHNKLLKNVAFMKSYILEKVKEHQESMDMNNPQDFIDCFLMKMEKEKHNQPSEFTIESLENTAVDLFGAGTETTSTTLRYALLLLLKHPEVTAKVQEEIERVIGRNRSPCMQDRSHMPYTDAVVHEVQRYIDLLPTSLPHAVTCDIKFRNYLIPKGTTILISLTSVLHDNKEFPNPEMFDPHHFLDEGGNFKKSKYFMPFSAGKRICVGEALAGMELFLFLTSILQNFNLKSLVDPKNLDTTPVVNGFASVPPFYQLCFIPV
Chain of Cytochrome P450 2C9 (P11712 whole entry, canonical isoform): as the sequence (P11712 whole entry) above
Chain of Cytochrome P450 3A4 (P08684 whole entry): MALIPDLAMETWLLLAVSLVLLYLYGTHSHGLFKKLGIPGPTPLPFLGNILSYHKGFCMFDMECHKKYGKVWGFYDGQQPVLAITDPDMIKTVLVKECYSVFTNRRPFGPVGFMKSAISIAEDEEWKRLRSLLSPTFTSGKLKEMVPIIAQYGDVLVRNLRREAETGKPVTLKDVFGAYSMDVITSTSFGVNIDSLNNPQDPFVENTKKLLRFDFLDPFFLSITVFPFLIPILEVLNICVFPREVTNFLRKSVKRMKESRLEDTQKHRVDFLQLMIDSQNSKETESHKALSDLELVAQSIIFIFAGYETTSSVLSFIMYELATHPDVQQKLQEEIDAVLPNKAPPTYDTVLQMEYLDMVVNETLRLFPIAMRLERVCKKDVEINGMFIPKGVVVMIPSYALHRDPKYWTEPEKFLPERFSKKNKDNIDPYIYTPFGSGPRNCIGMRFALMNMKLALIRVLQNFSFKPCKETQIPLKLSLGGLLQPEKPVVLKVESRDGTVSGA
Chain of CYP3A4 (P08684 whole entry): as above
Chain of Cytochrome P450 2D6 (P10635 whole entry): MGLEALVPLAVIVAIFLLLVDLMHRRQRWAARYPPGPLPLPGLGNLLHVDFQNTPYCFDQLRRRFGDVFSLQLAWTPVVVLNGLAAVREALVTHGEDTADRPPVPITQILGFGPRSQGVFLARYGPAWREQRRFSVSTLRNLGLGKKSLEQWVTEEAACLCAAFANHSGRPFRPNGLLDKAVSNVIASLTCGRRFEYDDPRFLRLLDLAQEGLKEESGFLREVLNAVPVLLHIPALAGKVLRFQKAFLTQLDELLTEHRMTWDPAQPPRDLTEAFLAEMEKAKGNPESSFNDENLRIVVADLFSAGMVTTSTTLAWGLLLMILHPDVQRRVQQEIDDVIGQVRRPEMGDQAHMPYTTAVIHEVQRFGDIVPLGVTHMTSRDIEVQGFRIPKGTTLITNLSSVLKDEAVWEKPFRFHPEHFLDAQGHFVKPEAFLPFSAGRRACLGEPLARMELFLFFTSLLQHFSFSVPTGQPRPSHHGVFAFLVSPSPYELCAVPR
Chain of CYP2D6 (P10635 whole entry): as above
Chain of Cytochrome P450 2C19 (P33261 whole entry): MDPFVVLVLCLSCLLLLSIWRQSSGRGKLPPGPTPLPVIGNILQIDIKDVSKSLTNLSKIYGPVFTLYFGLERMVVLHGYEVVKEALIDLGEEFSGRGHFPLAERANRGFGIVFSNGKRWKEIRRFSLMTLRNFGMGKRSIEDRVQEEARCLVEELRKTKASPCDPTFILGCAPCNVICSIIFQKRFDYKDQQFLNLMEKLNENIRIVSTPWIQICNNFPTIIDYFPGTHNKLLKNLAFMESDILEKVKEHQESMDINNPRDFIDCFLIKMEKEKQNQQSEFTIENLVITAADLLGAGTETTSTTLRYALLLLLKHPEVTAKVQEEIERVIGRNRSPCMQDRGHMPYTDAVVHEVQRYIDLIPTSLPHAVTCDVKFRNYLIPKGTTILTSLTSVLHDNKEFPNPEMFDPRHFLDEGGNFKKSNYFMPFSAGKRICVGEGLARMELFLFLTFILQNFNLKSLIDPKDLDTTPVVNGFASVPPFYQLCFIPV
Chain of Prostaglandin G/H synthase 1 (P23219 whole entry): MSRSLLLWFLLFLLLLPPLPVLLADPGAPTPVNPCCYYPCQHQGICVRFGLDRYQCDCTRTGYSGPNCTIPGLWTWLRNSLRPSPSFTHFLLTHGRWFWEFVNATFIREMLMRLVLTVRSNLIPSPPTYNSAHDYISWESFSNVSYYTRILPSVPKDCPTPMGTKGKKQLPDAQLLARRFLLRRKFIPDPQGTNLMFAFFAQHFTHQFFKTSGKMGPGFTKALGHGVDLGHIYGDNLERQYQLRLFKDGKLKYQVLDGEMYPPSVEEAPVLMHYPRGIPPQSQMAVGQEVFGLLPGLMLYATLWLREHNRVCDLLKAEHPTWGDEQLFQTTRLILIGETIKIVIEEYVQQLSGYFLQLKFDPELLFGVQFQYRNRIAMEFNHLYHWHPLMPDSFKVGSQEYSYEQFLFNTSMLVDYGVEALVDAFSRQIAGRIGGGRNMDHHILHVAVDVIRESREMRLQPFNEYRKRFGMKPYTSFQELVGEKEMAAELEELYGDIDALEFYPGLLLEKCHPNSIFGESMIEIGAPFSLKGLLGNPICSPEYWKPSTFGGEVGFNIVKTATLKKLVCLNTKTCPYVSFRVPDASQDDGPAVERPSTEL

Row | SMILES | IC50 [1] [nM] | inhibition (INH) [2] | inhibition (INH) [3] | inhibition (INH) [4] | inhibition at 20 min, 10 µM [5] [%] | remaining at 1 h, 1 µM [6] [%] | inhibition (INH) [7] | inhibition at 20 min, 10 µM [8] [%] | inhibition at 20 min, 10 µM [9] [%] | IC50 [10] [nM] | inhibition (INH) [11] | remaining at 1 h, 1 µM [12] [%] | inhibition in vivo at 10 mg/kg [13] [%] | remaining at 1 h, 1 µM [14] [%] | inhibition [15] [%] | inhibition at 5 min, 10 µM [16] [%] | inhibition [17] [%] | inhibition at 5 min, 1 µM [18] [%] | IC50 [19] [nM] | IC50 [20] [nM]
1 | CC1(C)Oc2cc(C#Cc3ccccc3C(F)(F)F)ccc2-c2nc(-c3c(C#N)cccc3C#N)[nH]c21 | 298 | Not Active | Not Active | Not Active | 29 | 81 | Not Active | 24 | 32 | 15.9 | Not Active | 100 |  |  |  |  |  |  |  | 
2 | O=C(O)Cc1ccccc1Nc1c(Cl)cccc1Cl [DICLOFENAC] |  |  |  |  |  |  |  |  |  |  |  |  | 80 |  |  |  |  |  |  | 
3 | CC1(C)Oc2cc(-c3cccc(C(F)(F)F)c3)ccc2-c2[nH]c(-c3c(F)cccc3Cl)nc21 | 616 | Not Active | Not Active | Not Active | 56 | 89 | Not Active | 37 | 35 | 92.9 | Not Active | 93 |  | 99 | 94.6 | 27.4 | 91.4 | 2.65 | 8350 | > 10000
